The results in this text go back to ChEMBL document CHEMBL1165914, “Characterization of 4-methyl-2-oxo-1,2-dihydroquinolin-6-yl acetate as an effective antiplatelet agent” (2010).

Activity calls are given as the source filed them. No cut-off for these calls is given here.

The species named for experiment [1] is Homo sapiens. Nature of the experiment: Activation of human platelet NOS assessed as increase in nitric oxide level by flow cytometry. The procedure, abridged:
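Platelets incubated with compounds, then intracellular NO measured by flow cytometry following the Imrich and Kobzik method.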

Experiment [2] is filed under the species Homo sapiens. Nature of the experiment: Inhibition of human platelet CRTAase assessed as inhibition of acetylation of glutathione S-transferase. Details: concentration or dose not given beside the values. As to conditions: concentration not given here. The procedure, abridged:
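Platelet lysate as enzyme source. Acetoxy substrate preincubated with CRTAase and GST in potassium phosphate buffer pH 6.5, 37 °C, 10 min; GSH and CDNB then added and absorbance read at 340 nm. Activity unit is % inhibition of GST activity; mean of five observations.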

Experiment [3] has as its system Platelet. Nature of the experiment: Antiplatelet activity in human platelet rich plasma assessed as inhibition of ADP-induced platelet aggregation measured for 6 mins by aggregometry. Type of experiment: functional.
The test system of experiment [4] is Rattus norvegicus. Description: Ex vivo antiplatelet activity in Sprague-Dawley rat platelets assessed as inhibition of arachidonic acid-induced platelet aggregation at 133 umole/kg, po after 24 hrs by aggregometry. Type of experiment: functional, organism-based. In outline: (§1)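 Rats dosed orally and killed 24 h later. Blood taken by cardiac puncture and centrifuged as for PRP/PPP preparation (180g 10 min; 2500g 10 min). ADP- or AA-induced aggregation then measured by light-transmittance aggregometry.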

In experiment [5] the test system is Rattus norvegicus. Nature of the experiment: Ex vivo antiplatelet activity in Sprague-Dawley rat platelets assessed as inhibition of ADP-induced platelet aggregation at 133 umole/kg, po after 24 hrs by aggregometry. Type of experiment: functional, organism-based. In outline: as §1
In experiment [6] the test system is Rattus norvegicus. Description: Inhibition of COX1 in po dosed Sprague-Dawley rat after 24 hrs by ELISA. The format is functional, organism-based.
Experiment [7] has as its system Rattus norvegicus. Nature of the experiment: Inhibition of COX1 in po dosed Sprague-Dawley rat after 24 hrs by ELISA relative to control. Type of experiment: functional.
Experiment [8] deals with Platelet. Nature of the experiment: Antiplatelet activity in human platelet rich plasma assessed as inhibition of arachidonic acid-induced platelet aggregation measured for 6 mins by aggregometry. Type of experiment: functional.

On to `CC(=O)Oc1cccc2c(C)cc(=O)[nH]c12`, for which the outcome in the experiment filed under Homo sapiens [1] was Active. Moreover, the inhibition in the experiment filed under Homo sapiens [2] is 12%. For the same molecule, in the experiment on Platelet [3], the inhibition entry is “Active”.
In the case of `CCc1c(C)c2ccc(OC(C)=O)cc2[nH]c1=O`, the inhibition in the experiment listed under Homo sapiens [2] came out at 13%.
Regarding `Cc1cc(=O)[nH]c2ccc(O)cc12`, the inhibition result in the experiment with Rattus norvegicus [4], with Rattus norvegicus [5] and in the experiment with Rattus norvegicus [6] was “inactive” in each case. In addition, the inhibition in the experiment listed under Homo sapiens [2] amounted to 0%.
As to `CC(=O)Oc1cc(=O)[nH]c2ccccc12`, the inhibition in the experiment filed under Homo sapiens [2] is 0%.
For `CC(=O)Oc1ccccc1C(=O)O`, the inhibition entry with Rattus norvegicus [4], with Rattus norvegicus [5] and in the experiment with Rattus norvegicus [6] was “Active” in each case.
Take `CCCCCCc1c(C)c2cccc(OC(C)=O)c2[nH]c1=O`: in the experiment filed under Homo sapiens [2], the inhibition came out at 0%.
For the molecule `CCOC(=O)Cn1c(=O)cc(C)c2ccc(OC(C)=O)cc21`, in the experiment listed under Homo sapiens [2], the inhibition turned out to be 10%. In the experiment with Platelet [3], the inhibition result is “Active”.
As to `CCCCCCc1c(C)c2ccc(OC(C)=O)cc2[nH]c1=O`, in the experiment listed under Homo sapiens [2], the inhibition was found to be 2%.
For the molecule `CC(=O)Oc1ccc2c(C)cc(=O)[nH]c2c1`, the result in the experiment filed under Homo sapiens [1] was Active. Further, the inhibition in the experiment listed under Homo sapiens [2] came to 13.2%. Besides, the inhibition result with Platelet [3] was “Active”.
Turning to `CCc1c(C)c2cccc(OC(C)=O)c2[nH]c1=O`, in the experiment listed under Homo sapiens [2], the inhibition was 11.5%.
With `CCCCCCc1c(C)c2cc(OC(C)=O)ccc2[nH]c1=O`, the inhibition in the experiment filed under Homo sapiens [2] was 7%.
For `CCOC(=O)Cn1c(=O)cc(C)c2cc(OC(C)=O)ccc21`, the inhibition in the experiment listed under Homo sapiens [2] was determined as 23%. Besides, in the experiment with Platelet [3], the inhibition entry was “Active”.
With `CCc1c(C)c2cc(OC(C)=O)ccc2[nH]c1=O`, in the experiment listed under Homo sapiens [2], the inhibition is 26%.
For the molecule `CCOC(=O)COc1cc(C)c2cc(OC(C)=O)ccc2n1`, in the experiment filed under Homo sapiens [2], the inhibition was 28.6%. Further, in the experiment with Platelet [3], the inhibition entry was “inactive”.
Regarding `CCOC(=O)COc1cc(C)c2ccc(OC(C)=O)cc2n1`, the inhibition in the experiment filed under Homo sapiens [2] was found to be 13.2%. In the experiment with Platelet [3], the inhibition result was “inactive”.
For `CC(=O)Oc1ccc2[nH]c(=O)cc(C)c2c1`, the “fold change (FC)” value in the experiment on Rattus norvegicus [7] was 3.5. In addition, the inhibition entry with Rattus norvegicus [4], in the experiment with Rattus norvegicus [5], in the experiment with Platelet [8] and in the experiment on Platelet [3] was “Active” throughout. In addition, the result in the experiment filed under Homo sapiens [1] was Active. In the experiment filed under Homo sapiens [2], the inhibition was 31%.
